From ChEMBL document CHEMBL3108762, “Novel pyridazinone inhibitors for vascular adhesion protein-1 (VAP-1): old target-new inhibition mode” (J Med Chem, 2013)
Active and inactive are the calls of the source. The calls are words filed in the database; no cut-off is given here.

Experiments:
[1] = species: Cavia porcellus; test: Inhibition of guinea pig VAP-1
[2] = Inhibition of cynomolgus monkey recombinant VAP-1 transfected in CHO cells using 2,4-dichlorophenol/benzylamine as substrate incubated for 30 mins prior to benzylamine addition measured after 1 hr by spectrophotometry; assay type: cell-based, Macaca fascicularis
Summary of the method: (§1)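 Coupled colorimetric H2O2 assay with lysate of CHO cells stably expressing full-length VAP-1 of the listed species, dosed to give 0.6 A490/h. Conditions: 0.2 M potassium phosphate pH 7.6, 1 mM 2,4-dichlorophenol, 500 μM 4-aminoantipyrine, 4 U/ml HRP, inhibitor 1 nM–50 μM. Preincubated 30 min at 37 °C, then 1 mM benzylamine (final) for 1 h at 37 °C; A490 read, background-corrected, percent inhibition versus control, IC50 fitted; mean of two to six experiments ± SE.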

[3] = target: T1, Amine oxidase [copper-containing] 3 (Homo sapiens, UniProt Q16853); test: Binding affinity to human recombinant VAP-1 by surface plasmon resonance analysis
T1 sequence (Q16853 whole entry): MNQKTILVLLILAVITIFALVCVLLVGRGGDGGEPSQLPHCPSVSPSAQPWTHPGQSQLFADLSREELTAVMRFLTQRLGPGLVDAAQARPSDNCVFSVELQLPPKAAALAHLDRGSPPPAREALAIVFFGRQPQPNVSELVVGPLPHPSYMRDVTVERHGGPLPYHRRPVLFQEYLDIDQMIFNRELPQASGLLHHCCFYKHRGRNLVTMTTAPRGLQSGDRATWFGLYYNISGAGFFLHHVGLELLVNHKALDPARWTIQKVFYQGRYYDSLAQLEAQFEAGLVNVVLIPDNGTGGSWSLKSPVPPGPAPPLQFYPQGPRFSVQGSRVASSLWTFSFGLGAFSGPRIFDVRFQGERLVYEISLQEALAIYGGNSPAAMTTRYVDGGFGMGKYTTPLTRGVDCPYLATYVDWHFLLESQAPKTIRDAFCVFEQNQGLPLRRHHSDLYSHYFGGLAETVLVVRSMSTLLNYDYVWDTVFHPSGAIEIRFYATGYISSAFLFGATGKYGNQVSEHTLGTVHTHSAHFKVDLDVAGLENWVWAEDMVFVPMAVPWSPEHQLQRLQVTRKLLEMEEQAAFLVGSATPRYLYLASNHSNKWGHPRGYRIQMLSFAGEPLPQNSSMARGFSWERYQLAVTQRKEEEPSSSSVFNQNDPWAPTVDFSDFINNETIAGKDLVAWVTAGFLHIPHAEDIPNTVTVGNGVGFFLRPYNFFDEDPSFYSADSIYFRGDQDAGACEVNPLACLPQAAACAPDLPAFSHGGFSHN
Summary of the method: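 Surface plasmon resonance binding kinetics: recombinant purified VAP-1 amine-coupled to a CM5 chip after preconcentration in 10 mM Na acetate pH 4.4 with 10 μM CuCl2.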

[4] = target: T2, Amine oxidase [copper-containing] 3 (Mus musculus) (UniProt O70423); test: Inhibition of mouse recombinant VAP-1 transfected in CHO cells using 2,4-dichlorophenol/benzylamine as substrate at 1 nM to 50 uM incubated for 30 mins prior to benzylamine addition measured after 1 hr by spectrophotometry; assay type: cell-based; summary of the method: as §1
T2 sequence (whole entry): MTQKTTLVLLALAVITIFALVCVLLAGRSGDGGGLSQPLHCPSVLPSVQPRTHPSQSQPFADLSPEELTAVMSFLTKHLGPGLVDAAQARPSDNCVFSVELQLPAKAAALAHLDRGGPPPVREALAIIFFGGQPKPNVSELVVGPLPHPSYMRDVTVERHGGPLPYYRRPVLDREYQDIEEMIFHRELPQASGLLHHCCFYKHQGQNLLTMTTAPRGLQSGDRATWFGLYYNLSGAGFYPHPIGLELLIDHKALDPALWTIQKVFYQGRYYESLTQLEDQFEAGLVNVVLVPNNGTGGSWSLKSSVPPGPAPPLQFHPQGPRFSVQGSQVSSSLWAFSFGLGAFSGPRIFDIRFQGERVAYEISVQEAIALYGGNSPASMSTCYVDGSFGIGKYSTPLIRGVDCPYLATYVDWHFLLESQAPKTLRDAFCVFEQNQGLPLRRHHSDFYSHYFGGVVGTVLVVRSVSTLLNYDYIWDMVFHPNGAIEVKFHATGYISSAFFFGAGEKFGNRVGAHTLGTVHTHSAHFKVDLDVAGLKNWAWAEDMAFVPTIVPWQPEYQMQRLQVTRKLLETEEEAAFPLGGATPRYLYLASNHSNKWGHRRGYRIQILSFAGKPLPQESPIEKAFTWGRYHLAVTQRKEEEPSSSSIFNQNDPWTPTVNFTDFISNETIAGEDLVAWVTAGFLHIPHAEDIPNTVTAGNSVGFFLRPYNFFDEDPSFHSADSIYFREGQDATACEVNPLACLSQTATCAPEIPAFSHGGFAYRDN

[5] = species: Rattus norvegicus; test: Inhibition of rat liver MAO using vanillic acid/tyramine as substrate at 100 uM incubated for 30 mins prior to tyramine addition measured after 1 hr by spectrophotometry
Summary of the method: (§2)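 Peroxidase-coupled colorimetric assay as for VAP-1, with 1 mM vanillic acid in place of 2,4-dichlorophenol and 0.5 mM tyramine (final) as substrate. Conditions: 0.2 M potassium phosphate pH 7.6, 500 μM 4-aminoantipyrine, 4 U/ml HRP, 30 min preincubation at 37 °C, then 1 h at 37 °C; A490 read. Enzymes: purified human MAO-A or MAO-B from baculovirus-infected BTI insect cells, or total MAO-A/B extracted from rat liver mitochondria. Single-concentration percent inhibition.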

[6] = target: T3, Diamine oxidase [copper-containing] (Sus scrofa) (UniProt Q9TRC7); test: Inhibition of pig kidney DAO at 100 uM
T3 sequence (whole entry): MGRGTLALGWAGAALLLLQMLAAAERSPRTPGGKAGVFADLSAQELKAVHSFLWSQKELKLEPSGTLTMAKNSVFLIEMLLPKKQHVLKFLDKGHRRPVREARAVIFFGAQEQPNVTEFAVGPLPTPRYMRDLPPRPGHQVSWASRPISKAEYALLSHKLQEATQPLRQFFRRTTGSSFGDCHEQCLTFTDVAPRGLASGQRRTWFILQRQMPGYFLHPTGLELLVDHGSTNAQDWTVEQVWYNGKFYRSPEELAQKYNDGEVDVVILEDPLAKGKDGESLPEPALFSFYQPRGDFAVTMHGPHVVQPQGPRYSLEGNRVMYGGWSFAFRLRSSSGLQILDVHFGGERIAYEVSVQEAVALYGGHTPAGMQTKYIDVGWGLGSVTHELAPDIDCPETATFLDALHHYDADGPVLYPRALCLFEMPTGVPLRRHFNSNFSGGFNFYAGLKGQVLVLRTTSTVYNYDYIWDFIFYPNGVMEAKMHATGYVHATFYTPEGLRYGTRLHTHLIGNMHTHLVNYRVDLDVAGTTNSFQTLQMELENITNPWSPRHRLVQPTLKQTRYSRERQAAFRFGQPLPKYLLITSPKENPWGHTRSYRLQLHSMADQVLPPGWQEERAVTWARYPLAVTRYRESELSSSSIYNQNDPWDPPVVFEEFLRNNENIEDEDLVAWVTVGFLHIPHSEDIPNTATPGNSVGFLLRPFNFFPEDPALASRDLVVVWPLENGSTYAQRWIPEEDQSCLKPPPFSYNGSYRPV

[7] = tested on: Cricetinae; test: Inhibition of hamster VAP-1
[8] = target: T1, Amine oxidase [copper-containing] 3; test: Inhibition of human recombinant VAP-1 transfected in CHO cells using 2,4-dichlorophenol/benzylamine as substrate incubated for 30 mins prior to benzylamine addition measured after 1 hr by spectrophotometry; assay type: cell-based; summary of the method: as §1
[9] = target: T4, Amine oxidase [copper-containing] 3 (Rattus norvegicus) (UniProt O08590); test: Inhibition of rat VAP-1
T4 sequence (whole entry): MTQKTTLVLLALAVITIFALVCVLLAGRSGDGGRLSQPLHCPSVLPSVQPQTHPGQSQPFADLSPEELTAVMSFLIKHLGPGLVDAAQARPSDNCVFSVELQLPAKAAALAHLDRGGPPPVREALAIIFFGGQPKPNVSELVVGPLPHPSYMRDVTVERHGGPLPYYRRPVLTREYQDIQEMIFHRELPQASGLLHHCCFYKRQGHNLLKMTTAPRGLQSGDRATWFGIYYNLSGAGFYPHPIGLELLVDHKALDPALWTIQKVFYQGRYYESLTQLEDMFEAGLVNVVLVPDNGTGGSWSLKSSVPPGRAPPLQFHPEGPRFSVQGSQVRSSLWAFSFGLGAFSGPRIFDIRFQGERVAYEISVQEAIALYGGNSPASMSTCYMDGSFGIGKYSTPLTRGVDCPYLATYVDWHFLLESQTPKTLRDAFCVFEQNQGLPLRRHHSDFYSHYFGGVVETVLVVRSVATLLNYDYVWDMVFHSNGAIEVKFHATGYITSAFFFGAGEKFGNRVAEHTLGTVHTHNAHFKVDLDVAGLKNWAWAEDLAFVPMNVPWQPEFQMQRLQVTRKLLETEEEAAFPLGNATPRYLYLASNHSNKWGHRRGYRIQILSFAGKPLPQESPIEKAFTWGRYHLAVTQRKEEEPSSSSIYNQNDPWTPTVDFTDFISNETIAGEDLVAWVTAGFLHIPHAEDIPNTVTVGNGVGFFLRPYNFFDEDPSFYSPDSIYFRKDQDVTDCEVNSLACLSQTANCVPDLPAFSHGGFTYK

[10] = target: T3, Diamine oxidase [copper-containing] (Sus scrofa); test: Inhibition of pig kidney DAO at 50 uM
[11] = target: T5, MAO-A (Homo sapiens, UniProt P21397); test: Inhibition of human recombinant MAO-A expressed in baculovirus infected BTI insect cells using vanillic acid/tyramine as substrate at 20 uM incubated for 30 mins prior to tyramine addition measured after 1 hr by spectrophotometry; conditions: probe tyramine (with vanillic acid); summary of the method: as §2
T5 sequence (P21397 whole entry): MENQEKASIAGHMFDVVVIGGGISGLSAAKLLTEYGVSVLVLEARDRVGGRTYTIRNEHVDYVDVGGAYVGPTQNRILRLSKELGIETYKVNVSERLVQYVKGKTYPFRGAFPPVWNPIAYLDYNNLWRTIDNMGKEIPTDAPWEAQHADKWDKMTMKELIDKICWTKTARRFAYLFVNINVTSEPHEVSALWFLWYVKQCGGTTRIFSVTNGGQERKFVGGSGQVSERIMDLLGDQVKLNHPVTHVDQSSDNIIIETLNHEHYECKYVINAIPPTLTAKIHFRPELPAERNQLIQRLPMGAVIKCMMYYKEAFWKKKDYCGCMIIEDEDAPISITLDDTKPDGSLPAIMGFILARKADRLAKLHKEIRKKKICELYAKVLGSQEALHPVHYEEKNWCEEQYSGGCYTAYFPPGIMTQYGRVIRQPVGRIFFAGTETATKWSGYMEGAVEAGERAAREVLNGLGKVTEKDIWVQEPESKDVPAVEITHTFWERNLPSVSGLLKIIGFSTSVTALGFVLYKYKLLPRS

[12] = target: T6, MAO-B (Homo sapiens, UniProt P27338); test: Inhibition of human recombinant MAO-B expressed in baculovirus infected BTI insect cells using vanillic acid/tyramine as substrate at 20 uM incubated for 30 mins prior to tyramine addition measured after 1 hr by spectrophotometry; conditions: probe tyramine (with vanillic acid); summary of the method: as §2
T6 sequence (P27338 whole entry): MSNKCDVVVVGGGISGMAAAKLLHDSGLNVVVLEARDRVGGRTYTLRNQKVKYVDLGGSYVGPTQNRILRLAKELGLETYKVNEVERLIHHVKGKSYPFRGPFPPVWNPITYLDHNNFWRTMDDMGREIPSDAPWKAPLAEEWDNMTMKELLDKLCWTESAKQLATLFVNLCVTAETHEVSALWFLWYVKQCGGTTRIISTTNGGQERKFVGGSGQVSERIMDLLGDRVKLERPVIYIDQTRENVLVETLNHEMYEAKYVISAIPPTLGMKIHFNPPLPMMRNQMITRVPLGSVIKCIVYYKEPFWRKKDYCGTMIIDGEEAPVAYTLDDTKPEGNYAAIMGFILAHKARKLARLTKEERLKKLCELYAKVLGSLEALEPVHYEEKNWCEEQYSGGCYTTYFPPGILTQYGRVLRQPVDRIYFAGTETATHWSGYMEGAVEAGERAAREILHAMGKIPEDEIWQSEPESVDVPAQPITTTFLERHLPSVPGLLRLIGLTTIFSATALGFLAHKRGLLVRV

Question: Which results are given for `CC(C)Nc1cc(=O)n(-c2ccccc2)nc1-c1nc[nH]n1`?
Answer: inhibition [1]: inactive; IC50 [2]: 250 nM; Kd [3]: 200 nM; inhibition [4]: 10%; inhibition [5]: 8%; inhibition [6]: 30%; inhibition [7]: inactive; IC50 [8]: 290 nM; inhibition [9]: inactive

Question: Which results are given for `CN1CCN(c2ccc(Nc3cc(=O)n(-c4ccc(Cl)cc4)nc3-c3nc[nH]n3)cc2)CC1`?
Answer: inhibition [10]: 36%; inhibition [1]: inactive; IC50 [2]: 26 nM; inhibition [4]: 23%; inhibition [5]: 18%; inhibition at 1 h, 20 µM [11]: 3%; inhibition [7]: inactive; IC50 [8]: 20 nM; inhibition at 1 h, 20 µM [12]: 1%; inhibition [9]: inactive

Question: What does the source list for `O=c1cc(NC2CCCCC2)c(-c2nc[nH]n2)nn1-c1ccccc1`?
Answer: inhibition [1]: inactive; IC50 [2]: 130 nM; Kd [3]: 170 nM; inhibition [4]: 24%; inhibition [5]: 3%; inhibition at 1 h, 20 µM [11]: 4%; inhibition [6]: 40%; inhibition [7]: inactive; IC50 [8]: 71 nM; inhibition at 1 h, 20 µM [12]: 13%; inhibition [9]: inactive
